SENP8 block-1: blocks the human protease SENP8; inhibition, % at 10 µM; purified SENP8, Z-RLRGG-aminoluciferin cleavage, luminescence; Q96LD8; 330,000 tested, 1.2% active; AID 2540; in the data active = inhibition above about 50%
Target sequence (Q96LD8 whole entry, looked up): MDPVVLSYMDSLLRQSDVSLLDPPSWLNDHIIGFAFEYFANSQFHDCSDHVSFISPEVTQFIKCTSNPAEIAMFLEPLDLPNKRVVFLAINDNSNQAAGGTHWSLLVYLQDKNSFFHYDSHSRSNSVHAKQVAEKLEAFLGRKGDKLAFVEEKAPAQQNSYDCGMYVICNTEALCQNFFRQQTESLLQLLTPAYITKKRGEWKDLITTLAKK
SENP8 block-2: inhibitors of human SENP8 protease; recombinant SENP8, Nedd8 substrate fluorescence; inhibition, % at 20 µM; 360,000 tested, 0.64% active; AID 602440; in the data active = inhibition mostly above about 40%, no sharp cut-off; inactive = mostly below about 27%
SENP6 block: SENP6 protease inhibition. Q9GZR1. Recombinant SENP6 catalytic domain, aminoluciferin luminescence. inhibition, % at 10 µM. 330,000 tested, 1.8% active. AID 2599;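 active = inhibition above about 50% at the single tested dose, limit read from the data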;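 also: plate controls were DMSO wells with enzyme for no effect and DMSO wells lacking enzyme for full effect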
UBC13 polyUb: blocks human UBC13 polyubiquitin chain formation; inhibition, % at 20 µM; AID 485273; TR-FRET; 330,000 tested, 0.47% active; in the data active = inhibition above about 45%, passing the limit was not always enough
Target sequence (P61088 whole entry, looked up): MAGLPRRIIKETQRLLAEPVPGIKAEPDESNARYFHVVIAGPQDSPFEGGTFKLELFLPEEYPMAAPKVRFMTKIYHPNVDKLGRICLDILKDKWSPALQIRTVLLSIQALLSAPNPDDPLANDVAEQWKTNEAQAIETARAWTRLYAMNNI
SENP7 inh: SENP7 protease inhibition | Q9BQF6 | recombinant SENP7, Z-RLRGG-aminoluciferin luminescence, 40 min | inhibition, % at 5 µM | 330,000 tested, 1.5% active;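 active = inhibition above about 50% at the single test dose, limit read from the data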;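 also: plate controls were DMSO with enzyme for no effect and no enzyme buffer wells for full effect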
Apaf1 inhib: blocks human Apaf-1 apoptosome activity; inhibition, % at 20 µM; AID 489030; reconstituted apoptosome caspase-3 activity, DEVD-Rh110 fluorescence; O14727; 330,000 tested, 0.71% active; active = inhibition of at least 40% at 20 µM;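 also: plate controls were DMSO wells for no effect and DEVD-CHO caspase inhibitor wells for full effect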
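Material: reconstituted apoptosome with Apaf-1, cytochrome c, caspase-9, procaspase-3, dATP; medium: pH 7.5 Hepes buffer with CHAPS, BSA, DTT; also added: cytochrome c and DEVD-Rh110 substrate; timing: 30 min plus 50 min, RT; signal: Rh110 fluorescence intensity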
SENP8 conf: human SENP8 inhibition, confirmed. shares compounds with SENP7 inh. Recombinant SENP8, Z-RLRGG-aminoluciferin luminescence, 60 min. inhibition, % at 12.5 µM. 6,200 tested, 40% active;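 active = mean inhibition across replicates above about 50%, limit read from the data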
SENP6 conf: human SENP6 inhibition, confirmed; shares compounds with SENP7 inh; recombinant SENP6, Z-RLRGG-aminoluciferin luminescence; inhibition, % at 12.5 µM; 6,200 tested, 58% active; AID 488915
SENP7 conf: confirmation of human SENP7 protease inhibitors | recombinant SENP7, Z-RLRGG-aminoluciferin luminescence, 40 min | AID 488917 | 6,200 tested, 69% active | shares compounds with SENP7 inh | inhibition, % at 12.5 µM
Casp3 SENP sel: caspase-3 inhibition (SENP selectivity assay); shares compounds with SENP7 inh; purified caspase-3, Z-DEVD-aminoluciferin luminescence, 60 min; inhibition, % at 12.5 µM; 6,200 tested, 60% active; AID 488918;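 active = mean inhibition above about 50%, limit read from the data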;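 also: plate controls were enzyme with DMSO for no effect and wells without caspase-3 for full effect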
Target sequence (P42574 28-227 limits assumed): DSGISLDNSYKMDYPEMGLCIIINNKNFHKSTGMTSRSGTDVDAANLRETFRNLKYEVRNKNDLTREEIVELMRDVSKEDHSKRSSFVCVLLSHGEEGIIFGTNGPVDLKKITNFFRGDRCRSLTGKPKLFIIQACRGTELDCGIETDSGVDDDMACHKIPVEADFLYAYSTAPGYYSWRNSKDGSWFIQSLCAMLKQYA
SENP luc ctr: interferes with luciferase luminescence in SENP counter-screen. shares compounds with SENP7 inh. Pre-incubated SENP8/Z-RLRGG-aminoluciferin, luciferase luminescence interference. inhibition, % at 12.5 µM. 6,200 tested, 39% active. AID 488919;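 active = mean inhibition above about 50% when retested at one dose, limit read from the data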;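 also: plate controls were DMSO wells with completed reaction for no effect and substrate without enzyme for full effect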
Active calls of the source: *. Compounds with a hit are over-represented: about 3% of the library has one in this group of screens.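 The calls were made as follows, unless noted: active = mean inhibition above about 50% in the one-dose retest (limit read from the data); inactive = the rest.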

For O=C(O)/C=C/c1cccc(NC(=O)c2ccc(Cl)cc2)c1 the results were SENP8 block-1 61*, SENP8 block-2 15, SENP6 block 74*, UBC13 polyUb 0, SENP7 inh 59*, Apaf1 inhib -1, SENP8 conf 66*, SENP6 conf 63*, SENP7 conf 88*, Casp3 SENP sel 84* and SENP luc ctr 71*.
Screening O=[N+]([O-])c1ccccc1C=NNC(=S)NN=Cc1ccccc1[N+](=O)[O-] returned SENP8 block-2 34.
`CCCn1c(N)c(N2CCCCC2)c(=O)n(CC(=O)Nc2ccc(C(C)=O)cc2)c1=O` gave SENP8 block-1 5, SENP8 block-2 2, SENP6 block 2, UBC13 polyUb 6, SENP7 inh 0 and Apaf1 inhib 0.
Screening O=C1CSC(c2ccccc2[N+](=O)[O-])N1CCc1ccccc1 (centres undefined) returned SENP8 block-1 2, SENP8 block-2 1, SENP6 block 1, UBC13 polyUb -1, SENP7 inh 3 and Apaf1 inhib -7.
Screening COc1cccc(/C=N/Nc2ccc(S(=O)(=O)O)cc2)c1O returned SENP8 block-1 4, SENP8 block-2 -95, SENP6 block 17, UBC13 polyUb 8, SENP7 inh -10 and Apaf1 inhib -11.
`N=c1oc2ccccc2cc1C(=O)Nc1cccc(F)c1` gave SENP8 block-1 56*, SENP8 block-2 9, SENP6 block 66*, UBC13 polyUb 3, SENP7 inh 92*, Apaf1 inhib 31, SENP8 conf 43, SENP6 conf 35, SENP7 conf 29, Casp3 SENP sel 62* and SENP luc ctr 2.
For COc1cccc2oc3cc(C#Cc4ccccn4)ccc3c(=O)c12 the results were SENP8 block-1 -16, SENP6 block 23, UBC13 polyUb -5, SENP7 inh 6 and Apaf1 inhib 6.
For CCOc1cc(/C=C2\SC(=Nc3ccccc3)N(c3ccccc3)C2=O)ccc1OCC(=O)O the results were SENP8 block-1 -3, SENP8 block-2 8, SENP6 block 5, UBC13 polyUb -11, SENP7 inh 5 and Apaf1 inhib 15.
Screening Cc1nc(C(=O)N2CCC(C)(C(=O)NS(=O)(=O)C3CC3)C2)c(C)o1 (centres undefined) returned SENP8 block-2 18.
`CNC(=O)c1cccc(NC(=O)c2ccccc2OCc2ccccc2)c1` gave SENP8 block-1 -14, SENP8 block-2 10, SENP6 block -25, UBC13 polyUb 1, SENP7 inh -5 and Apaf1 inhib 10.
Screening COc1cc(C)nc(NS(=O)(=O)c2ccccc2Cl)n1 returned SENP8 block-1 -7, SENP8 block-2 5, SENP6 block 4, UBC13 polyUb -4, SENP7 inh 52*, Apaf1 inhib -3, SENP8 conf -25, SENP6 conf -17, SENP7 conf -6, Casp3 SENP sel -5 and SENP luc ctr -6.
`COc1ccc(C(=O)O/N=C(\C)c2nccs2)cc1` gave SENP8 block-1 87*, SENP8 block-2 6, SENP6 block 79*, UBC13 polyUb -11, SENP7 inh 97*, Apaf1 inhib -8, SENP8 conf 73*, SENP6 conf 96*, SENP7 conf 100*, Casp3 SENP sel 96* and SENP luc ctr 43.
For CCc1ccc(C(=O)/C=C/c2cnn(C)c2C)s1 the results were SENP8 block-1 -16, SENP8 block-2 -131, SENP6 block 54*, UBC13 polyUb -2, SENP7 inh 13, Apaf1 inhib -3, SENP8 conf 6, SENP6 conf -14, SENP7 conf 15, Casp3 SENP sel -6 and SENP luc ctr 19.
CCC(=O)Nc1cnc(NC(=O)c2cccc(F)c2)cc1C was read as SENP8 block-1 18, SENP8 block-2 12, SENP6 block 58*, UBC13 polyUb 6, SENP7 inh 59*, Apaf1 inhib -6, SENP8 conf 43, SENP6 conf 41, SENP7 conf 78*, Casp3 SENP sel 83* and SENP luc ctr 45.
Screening COc1ccc(N2CCN(C(=O)c3ccc(Cl)c(S(=O)(=O)N4CCCC4)c3)CC2)cc1 returned SENP8 block-1 -12, SENP8 block-2 4, SENP6 block -4, UBC13 polyUb -6, SENP7 inh 1 and Apaf1 inhib 14.
`COc1ccc(CN(C)C(=O)C2CSC3(C)CCC(=O)N23)cc1` (centres undefined) gave SENP8 block-1 -4, SENP8 block-2 14, SENP6 block -4, UBC13 polyUb 13, SENP7 inh 8 and Apaf1 inhib 19.
`CCOC(=O)C(=CNc1ccc(Oc2cccnc2)nc1)C(=O)OCC` gave SENP8 block-1 -4, SENP8 block-2 4, SENP6 block -8, UBC13 polyUb -2, SENP7 inh 3 and Apaf1 inhib -6.
For Cc1ccc2oc(-c3cccc(NC(=S)NC(=O)/C=C/c4ccco4)c3)nc2c1 the results were SENP8 block-1 56*, SENP8 block-2 -17, SENP6 block 57*, UBC13 polyUb -27, SENP7 inh 18, Apaf1 inhib 3, SENP8 conf -24, SENP6 conf -8, SENP7 conf 4, Casp3 SENP sel 16 and SENP luc ctr 11.
O=C(Nc1nnc(C(F)(F)F)s1)c1cccnc1 was read as SENP8 block-1 20, SENP8 block-2 -4, SENP6 block 55*, UBC13 polyUb -1, SENP7 inh 48, Apaf1 inhib 8, SENP8 conf 54*, SENP6 conf 54*, SENP7 conf 88*, Casp3 SENP sel 85* and SENP luc ctr 66*.
Screening Cc1cc(C)cc(N(CC(=O)NC2CCCC2)C(=O)C2(C)CC(=O)N=C3C=CC=CN32)c1 (centres undefined) returned SENP8 block-1 -4, SENP8 block-2 -385, SENP6 block 14, UBC13 polyUb 8, SENP7 inh 0 and Apaf1 inhib -11.

Bioassay records: PubChem, Sanford-Burnham Center for Chemical Genomics
